Assay [1] concerns the target T1, human FFA4 (Homo sapiens, UniProt Q5NUL3).
T1 sequence (Q5NUL3 1-361): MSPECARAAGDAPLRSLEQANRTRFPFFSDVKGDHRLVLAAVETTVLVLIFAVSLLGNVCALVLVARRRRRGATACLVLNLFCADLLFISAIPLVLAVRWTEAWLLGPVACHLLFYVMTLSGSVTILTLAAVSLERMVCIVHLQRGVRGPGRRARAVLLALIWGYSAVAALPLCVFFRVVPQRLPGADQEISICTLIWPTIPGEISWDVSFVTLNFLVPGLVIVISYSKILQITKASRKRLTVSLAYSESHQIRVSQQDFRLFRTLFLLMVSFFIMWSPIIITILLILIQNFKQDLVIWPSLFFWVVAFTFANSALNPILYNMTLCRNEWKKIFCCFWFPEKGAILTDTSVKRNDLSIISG
The experiment in a line: FLIPR calcium flux assay in CHO-FFA4 cells. The class given is cell-based. The following applies: acetylshikonin 100 μM, TUG891 15 μM.

Assay [2] has as its system HT29 cells. Put plainly: DMR agonist assay in HT29 cells. The class given is cell-based, Human. As to conditions: for EC50: Homo sapiens, HT-29, read-out: HT29 cell, EC50, NPs-derived FFA4 agonists, DMR, HT29 cells.
For assay [3], the target named is T2, human FFA1 (Homo sapiens, UniProt O14842). The experiment in a line: DMR agonist assay in CHO-FFA1 cells. It is filed as cell-based. As to conditions: for EC50: CHO-FFA1 cell, EC50, NPs-derived FFA4 agonists.
Assay [4] has as its target T1, human FFA4. Put plainly: DMR agonist assay in CHO-FFA4 cells. The class given is cell-based. The following applies: for EC50: CHO-FFA4 cell, EC50, NPs-derived FFA4 agonists, DMR, CHO-FFA4 cells; for Selectivity between FFA4 and FFA1: comparison of DMR activity in CHO-FFA4 and CHO-FFA1 cells; for DMR response relative to the TUG891-induced response: screening of 140 natural compounds in CHO-FFA4 cells, of the TUG891-induced response (∼80 pm); for DMR response in CHO-FFA4 cells: 100 μM ALA, 12.5 μM GW9508, 10 μM TAK875 (Fig. 2A).

The next assay relates to CHO-K1 cells. The experiment in a line: DMR agonist assay in parental CHO-K1 cells. It is filed as cell-based, Chinese hamster. The method in brief: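 Parental CHO-K1 cells were grown in Ham's F12K with 10% FBS, then seeded on biosensor microplates overnight to a confluent monolayer. Cells were washed twice and held 1–2 h in HBSS, 10 mM HEPES, pH 7.2, 0.1% BSA. After a 2 min baseline, the test compound, diluted in the same buffer, was added. Label-free DMR was recorded for 1 h.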

Assay [5] addresses T2, human FFA1. Put plainly: DMR desensitization assay in CHO-FFA1 cells. The class given is cell-based. As to conditions: CHO-FFA1 cell Desensitization IC50, IC50 to desensitize the DMR of 1 μM GW9508 in CHO-FFA1 cells.
In assay [6] the test system is HT29 cells. Put plainly: DMR desensitization assay in HT29 cells. The class given is cell-based. As to conditions: Homo sapiens, HT-29, read-out: HT 29 cell Desensitization IC50.
Assay [7] has as its target T1, human FFA4. Put plainly: DMR desensitization assay in CHO-FFA4 cells. The class given is cell-based.
The test system of another assay is FFA4. The following applies: read-out: EC50 as natural FFA4 agonist; literature retrieval; cited from earlier work.

This is an account of results in PMC9064241 (RSC Advances, 2019).

Each structure is given as a SMILES string. Where only a bound is given, the exact number is not on record here.

One may read the EC50 as the concentration at which the effect is half-maximal. By IC50 is commonly meant the concentration at which inhibition is half-maximal.

T2 sequence (O14842 whole entry): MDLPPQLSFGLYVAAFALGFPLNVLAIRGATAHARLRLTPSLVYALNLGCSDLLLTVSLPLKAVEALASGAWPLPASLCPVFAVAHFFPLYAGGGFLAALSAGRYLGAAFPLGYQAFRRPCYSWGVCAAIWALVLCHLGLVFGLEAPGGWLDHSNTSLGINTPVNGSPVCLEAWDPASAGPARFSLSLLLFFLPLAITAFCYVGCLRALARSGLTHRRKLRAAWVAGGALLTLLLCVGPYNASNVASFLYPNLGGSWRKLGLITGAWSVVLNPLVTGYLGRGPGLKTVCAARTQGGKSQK

For `CC(=O)O[C@H](CC=C(C)C)C1=CC(=O)c2c(O)ccc(O)c2C1=O` [Acetylshikonin, acetylshikonin], the “Ca2+ response in CHO-FFA4 cells” value at human FFA4 [1] is reported as “produced a Ca^2+ response”. Further, the EC50 in the assay on HT29 cells [2] was 2.82 ± 0.39 µM. Further, the concentration giving a half-maximal response (EC50) at human FFA1 [3] came to 6.17 ± 2.81 µM. Further, on human FFA4 [4], a half-maximal effect (EC50) was put at 10.2 ± 2.95 µM; the “Selectivity between FFA4 and FFA1” value is “non-selective”; the “DMR response relative to the TUG891-induced response” value is reported as “greater than 30%”.
Turning to `Cc1cc(O)c2c(c1)C(=O)c1cc(O)cc(O)c1C2=O` [Emodin, emodin], the concentration giving a half-maximal response (EC50) with HT29 cells [2] is about 39 µM; on human FFA1 [3], over 100 µM; on human FFA4 [4], 38.2 ± 5.02 µM. Besides, the “Selectivity between FFA4 and FFA1” value at human FFA4 [4] is “selectivity on FFA4”. The “DMR response relative to the TUG891-induced response” value at human FFA4 [4] is “greater than 30%”.
Take `O=C(O)CCc1ccc(NCc2cccc(Oc3ccccc3)c2)cc1` [GW9508]: in the assay with CHO-K1 cells, the “DMR response in parental CHO-K1 cells” value is given as “negligible DMR response”. The “Agonist efficacy in CHO-FFA1 cells compared with ALA” value at human FFA1 [3] is listed as “partial agonism”. The values for the IC50 at human FFA1 [5] and with HT29 cells [6] were 0.14 ± 0.01 µM and 12 ± 2.12 µM, respectively. For the same compound, the “DMR response in CHO-FFA4 cells” value on human FFA4 [4] is on record as “minor response”.
In the case of `Cc1cc(OCCCS(C)(=O)=O)cc(C)c1-c1cccc(COc2ccc3c(c2)OC[C@H]3CC(=O)O)c1` [TAK875], the IC50 on human FFA4 [7] and in the assay with HT29 cells [6] was over 20 µM each time. Moreover, in the assay with CHO-K1 cells, the “DMR response in parental CHO-K1 cells” value was “negligible DMR response”. For the same compound, the “DMR response in HT29 cells” value with HT29 cells [2] (TAK875 at 10 μM, MEDICA16) is “did not induce an observable signal”. In addition, the “DMR response in CHO-FFA4 cells” value at human FFA4 [4] was “did not induce any response”.
Take `Cc1ccc(-c2ccc(F)cc2COc2ccc(CCC(=O)O)cc2)cc1` [TUG891]: the “DMR response in parental CHO-K1 cells” value in the assay with CHO-K1 cells is “neither GSK137647A (Fig. 2F) nor TUG891 (data not shown) produced detectable DMR events”. Moreover, the concentration for half-maximal inhibition (IC50) with HT29 cells [6] was determined as 0.48 ± 0.12 µM.
For `CC(C)=CCC/C(C)=C/CC/C(C)=C/Cc1c(O)cc(C)c(C(=O)O)c1O` [grifolic acid], the half-maximal effective concentration (EC50) in the assay on FFA4 was over 30 µM.
`CCCCCCCCCCCCCC[C@@H](O)[C@@H](O)[C@@H](N)CO` [phytosphingosine]: the EC50 with FFA4 is 33.4 µM.
